From ChEMBL document CHEMBL1177665, “Discovery of potent and orally active tricyclic-based FBPase inhibitors” (Bioorg Med Chem, 2010)
Activity calls are given as the source filed them. No cut-off for these calls is given here.

How the values were obtained:
[1] = molecular target: T1, Fructose-1,6-bisphosphatase 1 (Homo sapiens, UniProt P09467); assay: Inhibition of human FBase
T1 sequence (P09467 whole entry): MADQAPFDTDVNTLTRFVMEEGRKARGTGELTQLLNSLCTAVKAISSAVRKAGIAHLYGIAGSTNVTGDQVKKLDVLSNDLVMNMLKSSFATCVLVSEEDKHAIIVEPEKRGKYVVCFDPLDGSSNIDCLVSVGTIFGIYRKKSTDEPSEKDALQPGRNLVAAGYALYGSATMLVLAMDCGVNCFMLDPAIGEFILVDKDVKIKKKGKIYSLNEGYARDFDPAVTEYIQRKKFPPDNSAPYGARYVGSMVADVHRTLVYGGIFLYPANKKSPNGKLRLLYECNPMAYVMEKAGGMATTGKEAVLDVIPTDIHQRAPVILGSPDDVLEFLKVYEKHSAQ

[2] = Inhibition of monkey FBase; set-up: species or system Macaca mulatta
[3] = Antidiabetic activity in monkey hepatocytes assessed as inhibition of glucose production after 4 hrs; type: functional, cell-based; conditions: Macaca mulatta, Hepatocyte
Summary of the method: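 Monkey hepatocytes in phosphate buffered saline with 25 mM sodium bicarbonate, 25 mM HEPES, 1% BSA; compound preincubation only 2 min, then washed out and cells incubated 4 h with 10 mM lactate plus 1 mM pyruvate. Medium glucose measured by Glucose CII-test; IC50 reported as mean SD (n = 7).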

Cynomolgus monkey = assay: Antidiabetic activity in cynomolgus monkey assessed as decrease in blood glucose level at 20 mg/kg, po after 4 hrs; type: functional, organism-based; set-up: dose 20 mg/kg; conditions: Macaca fascicularis
Summary of the method: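 Overnight-fasted cynomolgus monkeys (n = 7, 5–8 years old) dosed orally at 20 mg/kg in vehicle (50% PEG 400, 0.5% MC, 0.5% Tween 80) or vehicle alone; crossover in same animals with at least 2-week washout. Blood drawn predose and 1–12 h post-dose; plasma glucose read on i-STAT 300F analyser; mean S.E.M., paired t-test versus vehicle.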

SMILES | IC50 [1] [µM] | IC50 [2] [µM] | IC50 [3] [µM] | Activity (Cynomolgus monkey)
Cc1cc(OCP(=O)(N[C@@H](C)C(=O)OC(C)C)N[C@@H](C)C(=O)OC(C)C)c2c(c1C)Cc1scnc1-2 | 0.01 | 0.034 | 9 | –
CCOC(=O)[C@H](C)NP(=O)(N[C@@H](C)C(=O)OCC)c1ccc(-c2nc(N)sc2CC(C)C)o1 | 0.01 | 0.03 | 10 | –
CCOC(=O)[C@H](C)NP(=O)(COc1cc(C)c(C)c2c1-c1ncsc1C2)N[C@@H](C)C(=O)OCC | 0.01 | 0.034 | 6.8 | Active
CCOC(=O)[C@H](C)NP(=O)(COc1ccc(C(=O)NCC(C)(C)C)c2c1-c1ncsc1C2)N[C@@H](C)C(=O)OCC | 0.011 | 0.031 | > 100 | –
CCOC(=O)CNP(=O)(COc1cc(C)c(C)c2c1-c1ncsc1C2)NCC(=O)OCC | 0.01 | 0.034 | 9.4 | –

Now from value to compound, other results behind:

IC50 [1] [µM] | IC50 [2] [µM] | SMILES | IC50 [3] [µM] | Activity (Cynomolgus monkey)
0.001 | 0.022 | CCOC(=O)[C@H](C)NP(=O)(COc1ccc(C(N)=O)c2c1-c1ncsc1C2)N[C@@H](C)C(=O)OCC | 94 | –
0.008 | 0.024 | CCOC(=O)[C@H](C)NP(=O)(COc1ccc(C)c2c1-c1ncsc1C2)N[C@@H](C)C(=O)OCC | 7.4 | –
0.011 | 0.023 | CCOC(=O)[C@H](C)NP(=O)(COc1ccc(CC)c2c1-c1ncsc1C2)N[C@@H](C)C(=O)OCC | 23 | –
0.002 | 0.019 | CCOC(=O)[C@H](C)NP(=O)(COc1ccc(C(=O)NC)c2c1-c1ncsc1C2)N[C@@H](C)C(=O)OCC | > 100 | –
